{"source": "ChEMBL document CHEMBL1158723", "about": "“Daucane sesquiterpenes from Ferula hermonis” (2005)", "format_in_all_cases": "functional", "key": {"MCF7 [1]": {"test_system": "MCF7", "experiment": "Estrogenic effect in human MCF7 cells assessed as stimulation of cell proliferation at 1 ug/ml relative to control by [3H]hypoxanthine incorporation assay", "procedure,_shortened": "(§1)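 MCF-7 cells were grown to confluence in DMEM with 10% FBS, trypsinized, and viable cells (Trypan blue) seeded at 10 000/well in phenol red-free medium. After overnight attachment, tamoxifen (2 μM) was added for 24 h. Cells were washed with Ca/Mg-free PBS, then exposed to test agents for 1 day. Triplicates; % proliferation scaled with no-compound as 0% and β-estradiol 10 nM as 100%; Dunnett's test.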"}, "MCF7 [2]": {"test_system": "MCF7", "experiment": "Estrogenic effect in human MCF7 cells assessed as stimulation of cell proliferation at 10 ug/ml relative to control by [3H]hypoxanthine incorporation assay", "procedure,_shortened": "as §1"}, "MCF7 [3]": {"test_system": "MCF7", "experiment": "Estrogenic effect in human MCF7 cells assessed as stimulation of cell proliferation at 0.1 ug/ml relative to control by [3H]hypoxanthine incorporation assay", "procedure,_shortened": "as §1"}, "MCF7 [4]": {"test_system": "MCF7", "experiment": "Estrogenic effect in human MCF7 cells assessed as stimulation of cell proliferation at 10 nM relative to control by [3H]hypoxanthine incorporation assay", "procedure,_shortened": "as §1, with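 “day. [3H]-hypoxanthine (9.25 kBq/well) was added for 12 h.” for “day.”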"}, "MCF7 [5]": {"test_system": "MCF7", "experiment": "Estrogenic effect in human MCF7 cells assessed as stimulation of cell proliferation at 1 nM relative to control by [3H]hypoxanthine incorporation assay", "procedure,_shortened": "as §1, with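 “day. [3H]-hypoxanthine (9.25 kBq/well) was added for 12 h.” for “day.”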"}, "MCF7 [6]": {"test_system": "MCF7", "experiment": "Estrogenic effect in human MCF7 cells assessed as stimulation of cell proliferation at 0.1 nM relative to control by [3H]hypoxanthine incorporation assay", "procedure,_shortened": "as §1, with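 “day. [3H]-hypoxanthine (9.25 kBq/well) was added for 12 h.” for “day.”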"}}, "data": [{"smiles": "C/C=C(/C)C(=O)O[C@@]1(C)CCC2=C(C(C)C)[C@@H](OCC)C[C@]2(C)CC1=O", "values": [{"measurement": "Activity", "setting": "MCF7 [1]", "value": 321.4, "unit": "%"}, {"measurement": "Activity", "setting": "MCF7 [2]", "value": 974.4, "unit": "%"}, {"measurement": "Activity", "setting": "MCF7 [3]", "value": 223.9, "unit": "%"}]}, {"smiles": "O=c1c(-c2ccc(O)cc2)coc2cc(O)cc(O)c12", "note": "[GENISTEIN]", "values": [{"measurement": "Activity", "setting": "MCF7 [1]", "value": 114.8, "unit": "%"}, {"measurement": "Activity", "setting": "MCF7 [2]", "value": -76.7, "unit": "%"}, {"measurement": "Activity", "setting": "MCF7 [3]", "value": -72.4, "unit": "%"}]}, {"smiles": "CC1=CC(=O)[C@@H]2[C@@](C)(CC1)CC[C@@]2(O)C(C)C", "values": [{"measurement": "Activity", "setting": "MCF7 [1]", "value": 97.5, "unit": "%"}, {"measurement": "Activity", "setting": "MCF7 [2]", "value": 181.4, "unit": "%"}, {"measurement": "Activity", "setting": "MCF7 [3]", "value": 308.2, "unit": "%"}]}, {"smiles": "C[C@]12CC[C@@H]3c4ccc(O)cc4CC[C@H]3[C@@H]1CC[C@@H]2O", "note": "[ESTRADIOL]", "values": [{"measurement": "Activity", "setting": "MCF7 [4]", "value": 100, "unit": "%"}, {"measurement": "Activity", "setting": "MCF7 [5]", "value": 130.3, "unit": "%"}, {"measurement": "Activity", "setting": "MCF7 [6]", "value": 74.6, "unit": "%"}]}, {"smiles": "CC1=CC(=O)[C@@H]2[C@](C)(CC[C@@]2(O)C(C)C)CC1=O", "values": [{"measurement": "Activity", "setting": "MCF7 [1]", "value": -26.5, "unit": "%"}, {"measurement": "Activity", "setting": "MCF7 [2]", "value": -285.7, "unit": "%"}, {"measurement": "Activity", "setting": "MCF7 [3]", "value": 5.9, "unit": "%"}]}]}
